Source: PubChem (several laboratories)
Rows were chosen to be rich in hits. Some 1.6% of all compounds tested hit in one or more screens of this group.
CSN inh – CSN deneddylation inhibition | Q92905 | Purified CSN, SCF-Nedd8-OG deneddylation, fluorescence polarization | inhibition, % at 12.5 µM | 0.38% of 360,000 active | AID 651999;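 active means pattern-corrected inhibition above about 35%, with an unprinted fluorescence ratio check between 0.5 and 1.5, limit read from the data, passing the limit was not always enough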
Target sequence (Q92905 whole entry, looked up, one chain of several): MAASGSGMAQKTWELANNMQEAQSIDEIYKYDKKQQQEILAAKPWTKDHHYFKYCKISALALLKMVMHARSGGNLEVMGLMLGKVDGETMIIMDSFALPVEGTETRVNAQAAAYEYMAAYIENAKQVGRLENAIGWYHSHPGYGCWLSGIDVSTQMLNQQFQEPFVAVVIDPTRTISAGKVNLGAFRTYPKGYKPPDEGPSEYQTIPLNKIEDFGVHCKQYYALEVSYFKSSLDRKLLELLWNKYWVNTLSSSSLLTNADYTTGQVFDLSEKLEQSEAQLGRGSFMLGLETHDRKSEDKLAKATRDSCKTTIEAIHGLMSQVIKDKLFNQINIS
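Schedule: reaction 90 min, room temperature / Assay system: HEK293T-derived human Csn5 enzyme / Input: Csn5 at 0.24 nM final / Measure: inhibition of Csn5 cleavage, % / Control set: substrate-only high control, full reaction low control / Technique: fluorescence polarization of the substrate / Buffer or medium: Tris/NaCl/DTT buffer, pH 7.5 / Reagent: SCFSkp2-Nedd8OG substrate at 10 nM final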
PKA-R2B act – PKA-R2B complex activation; P22694+P31323; 0.079% of 340,000 active; PKA-R2B holoenzyme dissociation, Cy5-IP20 fluorescence polarization; R2B truncated from residue 108, S112A mutant; 0% DMSO only, 100% 113 µM cGMP; activation, % at 11.4 µM;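 active means activation above a cutoff set at the mean over all compounds plus 3 SD, cut at about 18% in these data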;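 further: higher means more holoenzyme dissociation and a rise in polarization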
HNF4A DNA FP – change in binding of human HNF4 alpha to DNA | activity change, % at 10 µM | 0.3% of 360,000 active | AID 1224865 | P41235 | HNF4a-FITC DNA binding, fluorescence polarization, 1 h; in the data active means activity change above about 30%, passing the limit was not always enough
Rpn11 block – blocks the human proteasome subunit Rpn11; O00487; AID 588493; calls only at 20 µM; 0.59% of 360,000 active; human 26S proteasome, Ub4-pepOG fluorescence polarization; 20S core pre-blocked with epoxomicin;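 active means inhibition at 20 µM, scaled to each plate's controls, above about 33%, limit read from the data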
Target sequence (O00487 whole entry, looked up): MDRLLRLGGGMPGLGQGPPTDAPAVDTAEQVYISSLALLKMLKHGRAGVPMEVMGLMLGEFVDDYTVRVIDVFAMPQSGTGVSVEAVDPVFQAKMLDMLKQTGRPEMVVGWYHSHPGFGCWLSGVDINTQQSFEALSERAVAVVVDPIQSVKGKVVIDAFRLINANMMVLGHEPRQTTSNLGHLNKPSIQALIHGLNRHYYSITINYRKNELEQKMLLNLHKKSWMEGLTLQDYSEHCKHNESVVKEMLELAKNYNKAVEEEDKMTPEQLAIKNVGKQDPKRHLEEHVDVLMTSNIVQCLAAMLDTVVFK
PKA-R1A activ – activators of PKA-R1A complex | P00514+P68181 | PKA-R1A dissociation, Cy5-IP20 fluorescence polarization; scaled: DMSO 0%, 113 µM cGMP 100% | activation, % at 11.4 µM | 0.083% of 340,000 active | AID 504707;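 active means percent activation above the mean of all tested compounds plus 3 SD, cut at about 19% in these data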;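 further: higher means more PKAc released from R1A so a rise in polarization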
TPT1 inhibitor – inhibitors of Candida albicans tRNA 2'-phosphotransferase TPT1; recombinant caTPT1, FP RNA substrate dephosphorylation; inhibition, % at 5 µM; 0.81% of 300,000 active; AID 1962;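 active means inhibition above the mean of all tested compounds plus 3 SD, set per screening campaign, cut at about 24% in these data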
Large screens that a line does not name were inactive.

O=C(O)C1C2CCC(O2)C1C(=O)Nc1ccccc1Br (stereo unspecified)	none
COc1cc(C(C)=O)ccc1OCC(O)CN1CCN(c2c(C)cccc2C)CC1 (stereo unspecified)	HNF4A DNA FP 45
CN1CCN(c2nc(-c3cccc([N+](=O)[O-])c3)nc3ccccc23)CC1	CSN inh 44.0
C/C(=N\NC(=O)c1ccc(Cl)cc1)c1cccs1	none (no result: TPT1 inhibitor)
FC(F)(F)c1ccc(N2CCOCC2)c(Nc2nc3ccccc3n3cnnc23)c1	HNF4A DNA FP 30
Cc1sc2nc(CSC(C)C(=O)Nc3ccc(C(N)=O)cc3)[nH]c(=O)c2c1C (stereo unspecified)	none
COc1ccc(Cl)cc1NC(=S)NCCO	HNF4A DNA FP 56.8
COc1ccccc1Nc1nn2c(=O)c3ccc(C(=O)NCc4cccnc4)cc3nc2s1	CSN inh 84.1, HNF4A DNA FP 90.5
O=[N+]([O-])c1ccc(NN=Cc2cccc3ccccc23)nc1	HNF4A DNA FP 35.4 (not shown: Rpn11 block, TPT1 inhibitor)
COc1cc(/C=C2\SC(c3ccccc3)=NC2=O)cc(Cl)c1O	none (no result: TPT1 inhibitor)
Cc1cnc(Sc2ncccc2[N+](=O)[O-])nc1	none
COc1ccc2c(c1)CCc1c(C(=O)NCc3ccc(Cl)cc3)noc1-2	none
Cc1cc(NC(=O)CCC(=O)N(CC(=O)NC2CCCC2)c2ccc(C)c(F)c2)no1	none
NC1(C#Cc2ccc3oc(=O)c(-n4cc(-c5ccsc5)nn4)cc3c2)CCCCC1	Rpn11 block active (no result: TPT1 inhibitor)
CCOC(=O)c1cc(-c2ccc(N3CCOCC3)cc2)nn1-c1ccccc1C(=O)O	Rpn11 block active
O=C1OC(c2cccs2)=N/C1=C\c1ccc(-c2ccccc2Cl)o1	Rpn11 block active (no result: TPT1 inhibitor)
C=CCN(Cc1nc(-c2ccccc2)no1)C(=O)c1ccc2c(c1)OCO2	none
NC(=O)C1CCN(C(=O)c2ccc3c(c2)S(=O)(=O)c2ccccc2C3=O)CC1	none
CC(=O)c1cc(NC(=O)c2cccc(C(F)(F)F)c2)c(=O)oc1C	none (no result: PKA-R2B act, PKA-R1A activ)
CN(C)c1ccc(C=c2c3ccccc3n3c2cc(-c2ccc(Cl)cc2)[n+]3C)cc1	HNF4A DNA FP 50 (no result: TPT1 inhibitor)
Cc1cccc(NC(=O)CN(CC2CCCO2)C(=O)c2cc(S(=O)(=O)N(C)C)ccc2F)c1C (stereo unspecified)	none (no result: TPT1 inhibitor)
O=C(NCC1CCCO1)/C(=C\c1ccccc1F)NC(=O)c1ccccc1 (stereo unspecified)	none
CN(CC1COc2ccccc2O1)C(=O)c1cccc(S(=O)(=O)N2CCCC2)c1 (stereo unspecified)	none (no result: TPT1 inhibitor)
O=C(O)CCN1C(=O)/C(=C\c2ccc(-c3nc4ccccc4s3)o2)SC1=S	HNF4A DNA FP 45.4, Rpn11 block active, TPT1 inhibitor 40.7
CCCCCC[n+]1ccccc1/C=C/c1ccc(N(C)C)cc1	HNF4A DNA FP 120.7 (not shown: PKA-R2B act, Rpn11 block, PKA-R1A activ, TPT1 inhibitor)
Cc1cc(/C=C\c2ccc3cc(N(C)C)ccc3[n+]2C)c(C)n1-c1ccccc1	Rpn11 block active
COc1cccc(C(=O)NCCCNc2nc3cc(C)cc(C)c3cc2C#N)c1	none (no result: TPT1 inhibitor)
CCN(CCNC(=O)C1CCN(Cc2nc(-c3ccc(Cl)cc3)oc2C)CC1)c1ccccc1	HNF4A DNA FP 63
Cc1cccc(NC(=S)N/N=C2\CC(C)(C)Oc3ccc(O)cc32)c1	HNF4A DNA FP 36
COc1cccc(NC(=O)CN(C)C(=O)c2ccc(-c3ccc(Cl)cc3)o2)c1	none
CCOC(=O)C1(Cc2ccc(Cl)cc2)CCN(C(=O)C2CCCO2)CC1 (stereo unspecified)	none
Cc1oc(-c2ccc(Cl)cc2)cc1-c1nn2c(-c3ccoc3C)nnc2s1	CSN inh 36
CC(=O)Nc1cccc(C(=O)NNC(=O)c2n[nH]c(=O)c3ccccc23)c1	none (no result: TPT1 inhibitor)
Cc1cc(-c2ccc(Br)s2)nc(-n2cccc2)n1	HNF4A DNA FP 50.3 (no result: TPT1 inhibitor)
CCOc1ccc(NC(=O)CSc2nc3cc(C(=O)NCC4CCCO4)ccc3c(=O)n2CC2CCCO2)cc1 (stereo unspecified)	none (no result: TPT1 inhibitor)
O=C(NCc1ccc(OC(F)(F)F)cc1)c1cccc2c1C(=O)c1ccc(N3CCCC3)cc1S2(=O)=O	CSN inh 85 (not shown: Rpn11 block, TPT1 inhibitor)
O=C(N/N=C/c1ccc2c(c1)OCO2)c1cc(-c2ccco2)nc2ccccc12	CSN inh 43.3 (no result: TPT1 inhibitor)
Cc1noc(C)c1CSCC(=O)N1CCN(c2ccc([N+](=O)[O-])cc2)CC1	none
Cc1cccn2c(=O)c3cc(C(=O)NCCN4CCOCC4)n(C)c3nc12	none
Cc1ccc(OCc2cc(C(=O)N3CCN(CC(=O)NC(C)C)CC3)no2)cn1	none
C=CCn1c(=O)c(C(=O)Nc2ccccc2S(N)(=O)=O)c(O)c2ccccc21	CSN inh 93
CN[C@@H](CO)C(=O)NC[C@H]1O[C@@H](n2cc(C)c(=O)[nH]c2=O)C[C@@H]1O	none (no result: TPT1 inhibitor)
CCCCCCCCN1C(=O)[C@H](CC(=O)NCCCN2CCCC2=O)C[C@@]2(C(=O)OC)CCCCC=C12	CSN inh 48 (no result: PKA-R2B act, Rpn11 block, PKA-R1A activ, TPT1 inhibitor)
O=C(c1[nH]c(C(F)(F)F)nc1-c1ccccc1)N1CCCN(Cc2ccc(F)cc2)CC1	CSN inh 76.2 (no result: PKA-R2B act, PKA-R1A activ, TPT1 inhibitor)
O=c1cc(/C=C/c2c(F)cccc2Cl)[nH]c2ccccc12	Rpn11 block active
CCS(=O)(=O)c1nc(S(=O)(=O)c2ccc(C)cc2)c(N2CCC(O)CC2)s1	none
NC1(C#Cc2ccc3oc(=O)c(-n4cc(C5(O)CCCCC5)nn4)cc3c2)CCCCC1	none (no result: TPT1 inhibitor)
COc1ccc(-c2ccc(-c3noc(-c4cccc(OC)c4)n3)c(OC)n2)cc1	none
CCOc1ccc(/C=C2/C(=O)N(c3ccc(OC)cc3)C(=S)N2CC(=O)OC)cc1OCC	HNF4A DNA FP 46.8 (not shown: Rpn11 block)
COc1ccc(CN2C(=O)c3cccnc3C2Nc2cc(Cl)c(OC)cc2OC)cc1 (stereo unspecified)	none
O=C(C[N+]12CC[N+](CC(=O)c3ccc(F)cc3)(CC1)CC2)c1ccc(F)cc1	none
CN(C(=O)CN(c1ccccc1)S(=O)(=O)c1ccc(F)cc1)C1CCS(=O)(=O)C1 (stereo unspecified)	none
COc1ccc2c(c1)CCc1c(C(=O)Nc3cc(C)n(Cc4ccc(Cl)cc4)n3)noc1-2	CSN inh 91.4
CC(=O)N1CCc2c(sc(NC(=O)C3CC3)c2-c2nc3ccccc3s2)C1	CSN inh 44, HNF4A DNA FP 35 (not shown: Rpn11 block)
N#Cc1ccc(C(=O)NCCCSc2ccccc2)cc1	none
N#C/C(=C\c1ccc(O)c(O)c1)C(=O)N1CCCC1	none
CCOC(=O)C1(Cc2cccc(F)c2)CCN(Cc2cnn(CC)c2)CC1	none
Cn1ccc2c(N(Cc3ccccc3)Cc3ccccc3)cc3c(c21)C1CCC3O1 (stereo unspecified)	CSN inh 84 (no result: PKA-R2B act, PKA-R1A activ, TPT1 inhibitor)
COc1ccccc1C(=O)NNC(=O)CCCN1C(=O)/C(=C/c2cccs2)SC1=S	HNF4A DNA FP 40 (not shown: Rpn11 block)
Cc1ccc(C=C2C=C(c3ccccc3)OC2=O)cc1	none (no result: TPT1 inhibitor)
Cc1[nH]c2ccccc2c1/C=N/n1cnnc1	none
